# Assay outcomes: PubChem BioAssay, Broad Institute
# Cneo AK release = Cryptococcus neoformans cell lysis inducers, primary screen, AK release luminescence, single concentration; C. neoformans lysis, adenylate kinase release luminescence, 4 h; normalised: neutral wells 0, clomiphene wells 100; lysis activity, % at 15 µM; actives 0.2% (n = 360,000); AID 651654, 2012;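 active = mean lysis activity across replicates of at least 80%, whatever share of replicates individually reach that level; inactive = mean lysis activity below 80%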
#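 Assay system: log-phase C. neoformans yeast / Quantity: yeast cell density of 5 × 10^6 cells/mL / Medium: fresh YPD growth medium / Compound: single dose / Timing: static 4 h at 37 °C with compound, 1 h detection / Measured by: adenylate kinase release luminescence / Read-out: lysis from increased AK signal / Benchmarks: Clomiphene as positive lysis control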
# HIV Env fusion = inhibitors of HIV-1 Env-driven cell-cell fusion, primary screen, HeLa-JRFL effector, CEM21 target cells, luciferase; actives 1.1% (n = 360,000); inhibition, % at 12.3 µM;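 active = mean replicate inhibition score of at least 50 and every replicate individually at or above 50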
# Ecoli rRNA inh = reduced GFP signal of wild-type E. coli, primary screen, bacterial rRNA inhibitor project, GFP/RFP fluorescence, OD600, single point. E. coli WT GFP vs humanized-ribosome RFP mutants, 24 h; stronger effect = lower value; DMSO median 0, no signal -100. GFP signal change (wild-type ribosome), % (concentration not given with the values). actives 1.6% (n = 350,000);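 active = significant combined selectivity score with lowered wild-type GFP, culture density cut under 30%, mutant RFP and density less affected; inactive = any of these conditions unmet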
# CFTR F508del cor = F508del CFTR correction, initial screen, CFBE line, single point | activity (quench increase), % at 7.58 µM | CFBE cells, YFP halide quenching; stimulated with forskolin plus potentiator P3; % fluorescence drop versus neutral controls | actives 0.36% (n = 350,000);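 active = mean added fluorescence quench of at least 8% versus neutral control, with both replicates also reaching 8%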;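 also: cells transiently co-express mutant CFTR-F508del with the halide-sensitive YFP; corrector assay measuring rescue of mutant channel to the surface after 24 h compound exposure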
# miR-122 sensor = miR-122 Renilla sensor signal increase in Huh7, primary screen, miR-122 inhibitor project, cell-based, single point, plate reader. Huh7 miR-122 Renilla luciferase sensor, 48 h; neutral wells = 0, positive control = 100. activation (reporter increase), % at 12.5 µM. actives 0.3% (n = 340,000);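 active = mean replicate activation score at least 90 and every replicate individually at or above 90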;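 also: higher luciferase means less miR-122 activity so hits act as miR-122 inhibitors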
# INS-1E GSIS act = GLuc luminescence reporter in INS-1E cells, primary screen for activators of glucose-dependent secretion of insulin; INS-1E GLuc reporter insulin secretion, 2-3 h; activation, % at 16.6 µM; actives 0.61% (n = 370,000); AID 743287, 2014;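 active = lowest replicate activation of at least 40%, so every replicate reaches that level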
# Numbers stand for hits; - = inactive; . = no result shown; [ ] = another dose, or the depositor's remark. This is a sample that favours compounds with a hit; in the whole collection about 3.1% have one here.
SMILES,Cneo AK release,HIV Env fusion,Ecoli rRNA inh,CFTR F508del cor,miR-122 sensor,INS-1E GSIS act
CC1(C)CC(=O)C=C(c2ccc(COC(=O)c3ccccc3)cc2)C1=O,-,-,-20,-,-,-
Cn1cccc1/C=C1\SC(=Nc2ccc(O)cc2)NC1=O,.,-,-,12,.,-
COc1ccc(C#Cc2ccc3c(c2)[C@@H]2[C@@H](CCN2C(=O)C2CCCCC2)[C@@H](CO)N3)cc1,-,.,-,-,-,-
C[C@@H]1CCCCO[C@@H](CN(C)Cc2ccccc2)[C@H](C)CN([C@@H](C)CO)C(=O)c2cc(NC(=O)Nc3cccc4ccccc34)ccc2O1,-,-,-,-,-,-
O=C(O)CSCC(=O)Nc1cc(C(F)(F)F)ccc1Cl,-,-,.,.,.,48.8
C#CCN(C)CCCOc1ccc(Cl)cc1Cl,-,-,.,8.9,-,.
C[C@H](CO)N1C[C@H](C)[C@H](CN(C)S(=O)(=O)CC(F)(F)F)OCc2ccccc2-c2ccccc2C1=O,-,-,-,-,.,-
CCOc1ccc(N(C)S(=O)(=O)c2cc(-c3cc(C)no3)ccc2C(C)C)cc1,.,79,-,-,-,-
COc1cccc(C(=O)NNC(=O)CCc2ccccc2)c1,-,-,-21,-,-,-
COc1ccc(S(=O)(=O)Nc2ccc3c(c2)C(=O)N([C@@H](C)CO)C[C@H](C)[C@@H](CN(C)Cc2ccc(-c4ccccc4)cc2)O3)cc1,-,-,-,-,-,-
CCOc1ccc(NC(=O)CN(C)CC(=O)Nc2ccc(Br)cc2F)cc1OCC,.,-,-28,-,-,-
COc1ccccc1CNC(=O)COC(=O)c1cc(C)nc2ccccc12,-,.,-,-,-,48.5
COc1ccccc1CNC(=O)C[C@H]1C[C@@H]2c3cc(NC(=O)NC4CCCC4)ccc3O[C@@H]2[C@@H](CO)O1,-,-,-,-,-,-
O=S(=O)(NCCc1csc(-c2cccnc2)n1)c1cccs1,-,-,-,-,.,-
COc1ccccc1NC(=O)N[C@H]1CC[C@H](CC(=O)N2CCC(Cc3ccccc3)CC2)O[C@@H]1CO,-,-,-,-,.,-
CCOc1ccccc1-c1nc(-c2ccc(C)nc2OC)no1,-,-,.,.,130,.
COc1ccc(CC(=O)NCC(=O)N/N=C/c2c[nH]c3ccccc23)cc1,-,-,-36.8,-,-,-
O=C(CCc1c[nH]c2ccccc12)Nc1ccc(Nc2cccnc2)cc1,.,-,-30,-,.,.
O=S(=O)(NCCc1ccc(F)cc1)c1cc(C(F)(F)F)ccc1Br,-,-,-,-,127,-
O=C(C[C@@H]1C[C@H]2c3cc(NC(=O)NC4CCCC4)ccc3O[C@H]2[C@H](CO)O1)NCc1ccc2c(c1)OCO2,-,-,-,-,-,-
COc1cccc(-c2cc(NC=O)c3ncc(-c4cc(OC)c(OC)c(OC)c4)n3c2)c1,-,-,-,-,-,-
S=C(NCCCN1CCOCC1)N1CCN(c2ccccc2)CC1,-,-,-,-,.,.
Cn1c(O)c(/C=C2\C=NN=C2c2ccccc2)sc1=S,.,-,-,-,.,-
C[C@@H]1CN([C@@H](C)CO)S(=O)(=O)c2ccc(C#Cc3ccc(F)cc3)cc2O[C@@H]1CN(C)C(=O)NC1CCCC1,-,-,-,-,-,-
COc1ccc(NC(=O)N2C[C@@H](O)COC[C@@H]3O[C@@H](CC(=O)NCc4ccccc4OC)CC[C@H]32)cc1,-,.,-,-,-,-
SMILES,Cneo AK release,HIV Env fusion,Ecoli rRNA inh,CFTR F508del cor,miR-122 sensor,INS-1E GSIS act
COc1cccc(S(=O)(=O)Nc2ccc3c(c2)C(=O)N(C)C[C@@H](OC)[C@@H](C)CN[C@H](C)CO3)c1,-,-,-,-,-,-
O=C(CSCc1ccc(Cl)cc1)NCCSCc1ccco1,.,-,-,-,.,-
COc1ccc2c3c([nH]c2c1)[C@@H](CO)N(C(=O)c1cccc(F)c1)CC31CN(C(=O)c2ccccc2)C1,.,.,-,-,.,-
COc1ccc(OCc2n(CC(=O)OC3CC(C)CCC3C(C)C)c3ccccc3[n+]2C)cc1 (stereo not given),-,87,-,-,-,271
C[C@H](CO)N1C[C@H](C)[C@H](CN(C)S(=O)(=O)c2ccccc2)Oc2ccc(NC(=O)Nc3ccccc3)cc2CC1=O,-,80[16.7 µM],-,-,-,-
COc1cc(/C=C2/SC(=S)N(CC(=O)O)C2=O)ccc1OC(=O)c1cccs1,.,-,-19,-,-,-
C[C@H](NC(=O)[C@@H]1[C@@H](CO)[C@@H]2Cn3c(ccc(-c4ccccc4F)c3=O)[C@H]1N2)c1ccccc1,-,.,-,-,-,-
O=S(=O)(NCC1CCCO1)c1ccc(S(=O)(=O)N(Cc2ccccn2)C2CC2)cc1 (stereo not given),.,-,.,.,.,-
CN1CCN(C(=O)C[C@@H]2CC[C@@H]3[C@H](COC[C@@H](O)CN3C(=O)Cc3ccccc3)O2)CC1,-,-,-,-,-,-
O=C(Nc1cccc(Cl)c1)Nc1cccc(C(=O)O)c1,-,-,-,-,-,-
Cc1cc(N/N=C/c2ccc(O)cc2O)nc(-n2nc(C)cc2C)n1,-,56,.,.,-,-
CSCCC(NS(=O)(=O)c1ccc2c(c1)oc(=O)n2C)C(=O)NC1CCC(C)CC1 (stereo not given),-,60,-,-,.,-
CCN(c1ccc(OC)cc1)S(=O)(=O)c1cc(-c2cc(C)no2)ccc1OC,-,-,-31,-,-,-
Fc1ccc(-c2cc(C(F)(F)F)nc(-n3cc(Cl)cn3)n2)cc1,.,-,-,-,-,-
CC(C)NC(=O)N(C)C[C@H]1Oc2c(NC(=O)Nc3cccc4ccccc34)cccc2C(=O)N([C@H](C)CO)C[C@H]1C,-,-,-,-,-,-
Cc1onc(-c2ccccc2)c1C(=O)NNC(=S)NC(=O)c1ccc2c(c1)OCO2,-,-,-40,-,.,-
O=C(CSc1nnc(-c2ccccc2)o1)Nc1ccccc1F,-,-,-,-,-,-
O=C(C[C@H]1C[C@@H]2c3cc(NS(=O)(=O)c4ccc(F)cc4)ccc3O[C@@H]2[C@H](CO)O1)NC1CCCCC1,-,-,-,-,-,-
Nc1nonc1C(=O)NCCNCc1cc(Br)ccc1OCc1ccc(F)cc1,-,67,.,.,-,.
COc1cc(-c2nccc3cc4c(cc23)OCO4)cc(OC)c1OC,-,-,-,9.2,-,.
CCCCCCCCN1C(=O)[C@H](CC(=O)NCCCC)C[C@@]2(C(=O)OCC)CCCC=C12,.,97,.,-,.,.
COc1ccccc1C(=O)N1CC(=O)Nc2ccc(C)cc2C1c1ccc(F)cc1 (stereo not given),-,-,-,-,-,-
C[C@@H]1CN([C@@H](C)CO)C(=O)c2cc(-c3cccc(C(=O)N(C)C)c3)cnc2O[C@H]1CN(C)S(=O)(=O)c1ccccc1,-,-,-,-,.,-
Cc1oc(-c2ccc(-c3ccccc3)cc2)nc1CN(C)C1CCOC1 (stereo not given),-,-,-23,-,-,-
